High-throughput results from PubChem BioAssay.
LMPTP inh: LMPTP phosphatase inhibitors, primary screen, biochemical, fluorescence intensity, uHTS; Low molecular weight phosphotyrosine protein phosphatase (Homo sapiens), P24666; recombinant LMPTP-A, OMFP fluorogenic substrate; inhibition, % at 20 µM; actives 0.22% (n = 360,000); AID 651560, 2012;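 active = compounds that cut the enzyme signal by at least half of the control window in the single-dose screen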;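 also: plate controls were DMSO wells with enzyme plus substrate for no effect and substrate without enzyme for full effect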
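Test system: LMPTP-A, protein tyrosine phosphatase of low molecular weight; Input: 0.625 nM enzyme; Incubation: 50 min dark incubation at room temperature; Signal: endpoint fluorescence intensity from OMFP dephosphorylation; Read-out basis: % inhibition versus control wells.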
Scp-1 inhibitor: Scp-1 phosphatase inhibitors, primary screen, biochemical, colorimetric, uHTS; Carboxy-terminal domain RNA polymerase II polypeptide A small phosphatase 1 (Homo …; Recombinant Scp1, phosphopeptide, malachite green phosphate absorbance; inhibition, % at 20 µM; actives 0.88% (n = 340,000); AID 493091, 2011;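 active = inhibition above about 50% at 20 µM, limit read from the data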;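 also: plate controls were DMSO wells with enzyme for no effect and wells lacking enzyme for full effect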
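Assay system: SCP-1 catalytic fragment, aa 76-261 | Buffer or medium: Tris acetate buffer pH 5.5 with MgCl2 and Tween-20 | Compound: One concentration, 20 µM, with 1.0% DMSO | Also added: Phospho 17-mer peptide substrate | Signal: Absorbance at 630 nm | Incubation: 45 min enzyme reaction at room temperature | Measure: % inhibition of SCP-1 phosphate liberation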
STEP inh: STEP phosphatase inhibitors, primary screen, biochemical, fluorescence intensity, uHTS. inhibition, % at 20 µM. recombinant STEP, OMFP fluorogenic substrate. AID 588621, 2011. Tyrosine-protein phosphatase non-receptor type 5 (Homo sapiens), P54829. actives 0.25% (n = 360,000);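 active = inhibition at 20 µM, scaled per plate between control wells, above about 37%, limit read from the data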;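 also: 0% = DMSO with enzyme and substrate and 100% = substrate only without enzyme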
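Assay system: isolated STEP enzyme. Buffer or medium: pH 6.0 Bis-Tris with DTT and Tween 20. Also added: fluorogenic phosphatase substrate OMFP at 25 µM final. Dosing: 20 µM, 1% DMSO. Timing: 20 min reaction, room temperature, in the dark. Measured by: fluorescence intensity, excitation 480 nm, emission 540 nm. Evaluation: normalized % inhibition.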
DNMT1 block: human DNMT1 methyltransferase inhibitors, primary screen, biochemical, molecular beacon, fluorescence, HinP1I cleavage, uHTS | actives 0.83% (n = 360,000) | AID 588458, 2011 | inhibition (reported as % activation of signal), % at 10 µM | DNA (cytosine-5)-methyltransferase 1 (Homo sapiens), P26358; in the data active = inhibition above about 50%
Target sequence (P26358 504-1616 limits assumed): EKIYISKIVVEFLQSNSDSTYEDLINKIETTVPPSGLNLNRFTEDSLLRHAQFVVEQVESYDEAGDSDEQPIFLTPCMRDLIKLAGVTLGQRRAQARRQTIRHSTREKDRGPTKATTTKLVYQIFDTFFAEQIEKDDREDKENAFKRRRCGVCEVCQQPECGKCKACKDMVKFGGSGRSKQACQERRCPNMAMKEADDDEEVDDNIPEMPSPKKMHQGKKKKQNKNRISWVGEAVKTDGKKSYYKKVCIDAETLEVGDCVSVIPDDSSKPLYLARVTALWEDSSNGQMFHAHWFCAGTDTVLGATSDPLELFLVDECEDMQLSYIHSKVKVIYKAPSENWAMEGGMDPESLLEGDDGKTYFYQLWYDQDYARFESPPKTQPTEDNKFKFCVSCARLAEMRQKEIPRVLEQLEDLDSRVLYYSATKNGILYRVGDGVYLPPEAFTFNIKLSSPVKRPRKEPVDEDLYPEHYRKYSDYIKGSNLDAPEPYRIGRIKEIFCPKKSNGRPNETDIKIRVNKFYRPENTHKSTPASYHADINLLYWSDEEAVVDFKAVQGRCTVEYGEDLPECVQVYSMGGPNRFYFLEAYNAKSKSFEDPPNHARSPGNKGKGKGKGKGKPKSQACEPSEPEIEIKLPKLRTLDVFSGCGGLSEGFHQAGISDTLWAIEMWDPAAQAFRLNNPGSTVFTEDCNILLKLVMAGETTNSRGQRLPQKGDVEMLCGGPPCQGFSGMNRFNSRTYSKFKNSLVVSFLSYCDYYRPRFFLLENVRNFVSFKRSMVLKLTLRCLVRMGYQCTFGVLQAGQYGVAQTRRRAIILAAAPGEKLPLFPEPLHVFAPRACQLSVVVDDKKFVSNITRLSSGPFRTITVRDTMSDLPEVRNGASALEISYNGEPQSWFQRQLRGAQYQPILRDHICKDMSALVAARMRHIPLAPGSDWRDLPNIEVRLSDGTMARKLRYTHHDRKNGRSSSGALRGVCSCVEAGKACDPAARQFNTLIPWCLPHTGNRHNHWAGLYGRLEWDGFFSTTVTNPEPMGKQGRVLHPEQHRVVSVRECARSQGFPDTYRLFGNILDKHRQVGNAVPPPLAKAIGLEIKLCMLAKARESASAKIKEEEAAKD
SUMO1-SIM PPI: modulators of SUMO1 protein-protein interactions, primary screen, biochemical, uHTS. AID 602429, 2012. actives 0.33% (n = 360,000). inhibition, % at 20 µM. SUMO1 binding to a labelled peptide, TR-FRET, 1 h; in the data active = inhibition above about 37%
GRK2 inh: compounds blocking aptamer binding on GRK2 – biochemical, human GRK2, bead flow cytometry, HTS, primary screen; Beta-adrenergic receptor kinase 1 (Homo sapiens), P25098; FAM-aptamer displacement from GRK2; inhibition of aptamer binding, % at 10 µM; actives 0.59% (n = 330,000);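 active = inhibition of aptamer binding above 40%, roughly 3 SD of noise, on plates passing a quality check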;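 also: median bead fluorescence of bound FAM aptamer so fluorescent compounds give negative values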
GRK2 inh confirm: GRK2 aptamer-displacing inhibitors, retest, confirmation, biochemical, cherry pick 1, bead flow cytometry. shares compounds with GRK2 inh. bead-bound GRK2, FAM-aptamer displacement. aptamer displacement, % at 10 µM. actives 4% (n = 2,000);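 active = aptamer displacement above 40%, near three times the noise of non-fluorescent compounds, on plates passing quality checks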;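 also: negative values mostly reflect intrinsic compound fluorescence rather than true enhancement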
Aptamer quench 1: counter-screen for GRK2 aptamer inhibitors: fluorescent aptamer quenchers. shares compounds with GRK2 inh. Fluorescent RNA aptamer beads, quenching, flow cytometry; hits give high values. fluorescence change (kMESF span), kMESF (test concentration not listed). 110 tested, under 10 active. AID 504521;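 active = compounds whose bead fluorescence drops by more than 37 kMESF across the dose range, marking them as dye quenchers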
Aptamer quench SP: counter-screen for GRK2 aptamer inhibitors: fluorescent aptamer quenchers | shares compounds with GRK2 inh | Carboxyfluorescein RNA aptamer on beads, flow cytometry quenching; hits give low values | fluorescence response (% of DMSO), % at 10 µM | 2,000 tested, under 10 active;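 active = compounds that quench the bead-bound fluorescent RNA probe, cutting fluorescence to under half of the solvent control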;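 also: counterscreen run without GRK2 so only probe quenching by compound is measured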
GRK2 confirm 2: GRK2 aptamer-displacing inhibitors, hit retest, confirmation, biochemical, cherry pick 2, bead flow cytometry; shares compounds with GRK2 inh; bead-bound GRK2, FAM-aptamer displacement; inhibition of aptamer binding, % at 10 µM; 360 tested, under 10 active;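 active = inhibition of aptamer binding above 40%, about triple the noise seen with nonglowing compounds, on plates passing quality control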;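 also: negative values mostly come from compounds that fluoresce themselves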
FAM quench SP: counter-screen for GRK2 binding hits: quenchers of fluorescent RNA aptamer | shares compounds with GRK2 inh | carboxyfluorescein RNA aptamer beads, flow cytometry quenching; hits give low values | fluorescence response vs DMSO, % at 10 µM | 360 tested, under 10 active | AID 588494;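 active = response vs DMSO under 50%, meaning signal dropped by over half, treated as fluorescence quencher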;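 also: labelled aptamer on streptavidin beads without GRK2 as a quench counter-screen; 100% = bead fluorescence of DMSO wells and lower means quenching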
FAM quench PS1: quenchers of FAM-labeled RNA aptamer fluorescence, dose response, artefact control for GRK2 aptamer binding project, biochemical, powder set 1, flow cytometry | shares compounds with GRK2 inh | Bead-bound FAM RNA aptamer fluorescence quenching; hits give low values | fluorescence ratio to DMSO, % at 11.1 µM | 35 tested, under 10 active | AID 588496, 2011;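 active = compounds that dim the fluorescent label, raw bead signal shifting by over 33 units between lowest and highest dose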
* marks the source's active call; other numbers are inactive results; x = no result shown. Most compounds without a hit are left out; they make up all but 2.2% or so of the library.

SMILES	LMPTP inh	Scp-1 inhibitor	STEP inh	DNMT1 block	SUMO1-SIM PPI	GRK2 inh	GRK2 inh confirm	Aptamer quench SP	others
COc1cccc(-c2cnc(C(O)c3cc(C)c(OC)c(C)c3)[nH]2)c1 (stereo unspecified)	-0.2	x	-0.9	5.6	0.0	x	x	x
COc1ccc(OCCN2CCN(C(=O)c3ccc(OC(F)F)c(OC)c3)CC2)cc1	-0.1	-3.8	1.4	-1.9	1.0	56.0*	-0.4	102.8
N=C(N)c1ccc(Cl)cc1	-1.2	0.6	-1.8	-0.5	1.6	0.0	x	x
COc1ccc(OC)c(N(C(=O)c2snc(C(N)=O)c2N)C(C(=O)NCC2CCCO2)c2ccc3ncccc3c2)c1 (stereo unspecified)	-0.1	2.6	1.9	-0.5	-7.0	50.0*	7.1	102.0
O=C(O)Cn1nnc(-c2cccs2)n1	-0.1	5.7	0.9	1.1	0.6	89.0*	-1.9	100.2
Cc1cc2ccccc2n1CCNC(=O)c1cccs1	5.6	-5.8	-1.7	-16.2	-11.0	98.0*	80.6*	88.2	Aptamer quench 1=27.9;FAM quench PS1=100.0
CC12C(=O)N(c3ccccc3C(=O)O)C(=O)C1C1C=CC2C1 (stereo unspecified)	-4.6	-2.1	11.8	5.9	3.3	79.0*	2.6	93.6
O=C(Nc1ccc(S(=O)(=O)NC2=NCCCCC2)cc1)c1cccc(OC(F)F)c1	-0.7	x	-0.4	-2.4	2.3	x	x	x
CCCCCCn1cc(CN2CC(N3CCCC3)CS2(=O)=O)nn1 (stereo unspecified)	-0.7	x	x	x	3.4	x	x	x
O=C(Nc1cccc(Cl)c1)c1cc(N=Nc2ccc([N+](=O)[O-])cc2Cl)ccc1O	12.5	70.6*	31.9	-22.0	100.2*	46.0*	3.9	97.1
Cc1cscc(C)c1=S	-2.1	x	1.3	-0.7	-15.8	x	x	x
CCc1ccccc1NC(=O)CCS(=O)(=O)c1ccc2c(c1)CCCN2C(C)=O	-0.4	-1.4	1.3	4.7	5.8	61.0*	1.1	99.9	GRK2 confirm 2=17.2;FAM quench SP=100.0
COc1ccc(S(=O)(=O)NCc2ccncc2)cc1OC	-1.0	-0.3	-1.8	0.1	-1.8	0.0	x	x
CC1(C)CC(=O)C(CC(=O)c2ccccc2)=C(NN=C(N)N)C1	-1.4	x	-1.5	0.0	2.5	x	x	x
O=C(Cn1cc([N+](=O)[O-])cn1)N1CCc2ccccc21	0.3	-5.2	-4.1	-0.7	-3.9	3.0	0.2	98.5
